{"source": "the EternaBench riboswitch data", "tested_on": "MS2 coat protein", "assay": "apparent Kd, MS2 coat protein; higher = weaker binding; RNA-MaP array; tryptophan 2.4 mM where present", "how_it_was_run": "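On Illumina sequencing-chip clusters, designs were transcribed by stalled E. coli RNA polymerase and titrated with SNAP-549-labelled MS2 coat protein (0.7 or 1.5 nM, doubling to 3 µM), without and then with constant ligand, in 100 mM Tris-HCl pH 7.5, 80 mM KCl, 4 mM MgCl2, BSA, DTT, yeast tRNA and Tween-20. Apparent Kd is the median of filtered per-cluster curve fits to green signal normalised to red-channel RNA signal and control-cluster median Fmax.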", "key": {"[1]": {"settings": "designed as: OFF switch for tryptophan, no ligand"}, "[2]": {"settings": "ligand present: tryptophan, designed as: OFF switch for tryptophan"}, "[3]": {"settings": "designed as: ON switch for tryptophan, no ligand"}, "[4]": {"settings": "ligand present: tryptophan, designed as: ON switch for tryptophan"}}}
{"sequence": "UAUAUAUACUCGGCCGCCACUGAGAGAGUCAUGUAAACAUGAGGAUCACCCAUGUAAUAUAUAUACAGGACCGGGAGUAUAUGAA", "values": [{"measurement": "apparent Kd", "setting": "[1]", "result": 0.0154, "unit": "µM"}, {"measurement": "apparent Kd", "setting": "[2]", "result": 0.0136, "unit": "µM"}]}
{"sequence": "UAUAUAUAUCACUAACUGUUCUUGAGGUCUCGAGGACCGGUACGGCCGCCACUCGUACCGCCUCACAUGAGGAUCACCCAUGUCC", "values": [{"measurement": "apparent Kd", "setting": "[1]", "result": 0.063, "unit": "µM"}, {"measurement": "apparent Kd", "setting": "[2]", "result": 0.0591, "unit": "µM"}]}
{"sequence": "UCAUAAGUACCGGUCCUCAGAUCCUCAUGACGAGGACCGGUACGGCCGCCACUCGAAACAUGAGGAUCACCCAUGUAAUAACAUU", "values": [{"measurement": "apparent Kd", "setting": "[1]", "result": 0.0209, "unit": "µM"}, {"measurement": "apparent Kd", "setting": "[2]", "result": 0.0185, "unit": "µM"}]}
{"sequence": "UCGUGUCUAUUGGUUUAGCUUUAAUCGUUACGAGGACCGGUACGGCCGCCACUCGAUUUAACAUGAGGAUCACCCAUGUACUCUC", "values": [{"measurement": "apparent Kd", "setting": "[1]", "result": 0.019, "unit": "µM"}, {"measurement": "apparent Kd", "setting": "[2]", "result": 0.0212, "unit": "µM"}]}
{"sequence": "UCGUUUUAGUCGGCCGCCACUGGUCUCAUGUUCAACAUGAGGAUCACCCAUGUAUCUUAUUUUAACAGGACCGGGACGUAAUAGA", "values": [{"measurement": "apparent Kd", "setting": "[1]", "result": 0.0508, "unit": "µM"}, {"measurement": "apparent Kd", "setting": "[2]", "result": 0.0198, "unit": "µM"}]}
{"sequence": "UCUGUUUGCUUUGUUUGUUUCUUCUUUGAGCGAGGACCGGUACGGCCGCCACUCGGGUUACAUGAGGAUCACCCAUGUGGUUUCU", "values": [{"measurement": "apparent Kd", "setting": "[3]", "result": 0.0989, "unit": "µM"}, {"measurement": "apparent Kd", "setting": "[4]", "result": 0.0578, "unit": "µM"}]}
{"sequence": "UGGGUACCGACGGCCGCCACUGAAUAUAGACAUGAGGAUCACCCAUGUAGAGAUCCUAGAAUAAACAGGACCGGGUCUGGUGCUA", "values": [{"measurement": "apparent Kd", "setting": "[1]", "result": 0.22, "unit": "µM"}, {"measurement": "apparent Kd", "setting": "[2]", "result": 0.361, "unit": "µM"}]}
{"sequence": "UUCUACGGCGAUCUGGGUUUACCAGAUCGACGAGGACCGGUACGGCCGCCACUCGUGUUUCUUUAACAUGAGGAUCACCCAUGUA", "values": [{"measurement": "apparent Kd", "setting": "[3]", "result": 0.048, "unit": "µM"}, {"measurement": "apparent Kd", "setting": "[4]", "result": 0.0224, "unit": "µM"}]}
{"sequence": "UUUAUUAUUGACUCGUUUUGGUAUUAAGAACGAGGACCGGUACGGCCGCCACUCGUGAUAUACAUGAGGAUCACCCAUGUUAGCA", "values": [{"measurement": "apparent Kd", "setting": "[3]", "result": 0.0151, "unit": "µM"}, {"measurement": "apparent Kd", "setting": "[4]", "result": 0.0155, "unit": "µM"}]}
